Measurements from different studies.
Each line is one published result; the experiments were not run side by side.
Organism: Pseudomonas aeruginosa

SMILES	test	test system	conditions	endpoint	result
COc1c(C)c(OC(C)=O)c(C)c(OC(C)=O)c1C(=O)/C=C/c1ccccc1	microbial killing, broth dilution	ATCC27853	–	MBC	> 5000 µg/mL
CN[C@H](CC(C)C)C(=O)N[C@H]1C(=O)N[C@@H](CC(N)=O)C(=O)N[C@H]2C(=O)N[C@H]3C(=O)N[C@H](C(=O)N[C@H](C(=O)O)c4cc(O)cc(O)c4-c4cc3ccc4O)[C@H](O)c3ccc(c(Cl)c3)Oc3cc2cc(c3O[C@@H]2O[C@H](CO)[C@@H](O)[C@H](O)[C@H]2O[C@H]2C[C@](C)(N)[C@H](O)[C@H](C)O2)Oc2ccc(cc2Cl)[C@H]1O	microbial killing, broth dilution	ATCC9027	–	MBC	> 128 µM
COc1c(C)c(O)c(C)c(O)c1C(=O)/C=C/c1ccccc1	microbial killing, broth dilution	ATCC27853	–	MBC	> 5000 µg/mL
O=c1cccccc1S	microbial growth, broth dilution	ATCC27853	–	MIC80	> 71.4 µM
COc1cc(C=CC(=O)CC(c2ccc(N(C)C)cc2)n2ccnc2)ccc1O (centres unmarked)	microbial growth, disc diffusion	ATCC27853	500 µg/mL	inhibition zone	23.3 mm
CCCCCCCCCC(=O)Oc1c(C)c(O)c(C(=O)/C=C/c2ccccc2)c(OC)c1C	microbial killing, broth dilution	ATCC27853	–	MBC	> 5000 µg/mL
O=C(Cc1ccccc1)Sc1cccccc1=O	microbial growth, broth dilution	ATCC27853	–	MIC80	> 71.4 µM
COc1cc(C=CC(=O)CC(c2ccc([N+](=O)[O-])cc2)n2ccnc2)ccc1O (centres unmarked)	microbial growth, disc diffusion	ATCC27853	250 µg/mL	inhibition zone	6 mm
CC1(C)S[C@@H]2[C@H](NC(=O)C(C(=O)O)c3ccccc3)C(=O)N2[C@H]1C(=O)O (some centres unmarked)	microbial growth, well diffusion	PAO1	200 µM	inhibition zone	9.3 mm
CC[C@H](C)[C@H](NC(=O)OCC1c2ccccc2-c2ccccc21)C(=O)Sc1cccccc1=O	microbial growth, broth dilution	ATCC27853	–	MIC80	> 71.4 µM
O=c1[nH]cc(F)c(=O)[nH]1	microbial killing, broth dilution	–	48 h	MBC	8 µg/mL
CC1(C)SC2C(NC(=O)C(NC(=O)C3=C(O)C(Cc4ccsc4)NC3=O)c3ccccc3)C(=O)N2C1C(=O)O (centres unmarked)	microbial growth, well diffusion	PAO1	200 µM	inhibition zone	11 mm
CCCC(=O)Oc1c(C)c(O)c(C(=O)/C=C/c2ccccc2)c(OC)c1C	microbial killing, broth dilution	ATCC27853	–	MBC	> 5000 µg/mL
COc1cc(C=Cc2cc(-c3ccccc3)nc(O)n2)ccc1O	microbial growth, disc diffusion	ATCC27853	250 µg/mL	inhibition zone	6 mm
CC(C)c1cccc(=O)c(O)c1	microbial growth, broth dilution	ATCC27853	–	MIC80	> 71.4 µM
COc1c(C)c(OS(=O)(=O)c2ccc3ccccc3c2)c(C)c(OS(=O)(=O)c2ccc3ccccc3c2)c1C(=O)/C=C/c1ccccc1	microbial growth, well diffusion	ATCC27853	5 µg/mL	inhibition zone	14 mm
CC(C)CC1NC(=O)C(C(=O)NC(C(=O)NC2C(=O)N3C2SC(C)(C)C3C(=O)O)c2ccccc2)=C1O (centres unmarked)	microbial growth, well diffusion	PAO1	200 µM	inhibition zone	11.7 mm
O=c1cccccc1Sc1cccccc1=O	microbial growth, broth dilution	ATCC27853	–	MIC80	> 71.4 µM
CCCCCC(=O)Oc1c(C)c(O)c(C(=O)/C=C/c2ccccc2)c(OC)c1C	microbial killing, broth dilution	ATCC27853	–	MBC	> 5000 µg/mL
O=C(Sc1cccccc1=O)c1cccc(C(F)(F)F)c1	microbial growth, broth dilution	ATCC27853	–	MIC80	> 71.4 µM
CCN1CCN(C(=O)N[C@@H](C(=O)N[C@@H]2C(=O)N3[C@@H]2SC(C)(C)[C@@H]3C(=O)O)c2ccccc2)C(=O)C1=O	microbial growth, well diffusion	PAO1	200 µM	inhibition zone	19 mm
Cc1cc(N)c2ccccc2[n+]1CCCCCCCCCC[n+]1c(C)cc(N)c2ccccc21	microbial growth, disc diffusion	–	50 µg/disc	inhibition zone	0 mm
C=CCOc1c(C)c(O)c(C(=O)/C=C/c2ccccc2)c(OC)c1C	microbial killing, broth dilution	ATCC27853	–	MBC	> 5000 µg/mL
CCCCCCCCCCCCCC(O)CC(O)CO (centres unmarked)	microbial growth, broth dilution	ATCC27853	–	IC50	> 200 µg/mL
CC1(C)S[C@@H]2[C@H](NC(=O)[C@H](N)c3ccc(O)cc3)C(=O)N2[C@H]1C(=O)O	microbial growth, disc diffusion	ATCC27853	250 µg/mL	inhibition zone	9.38 mm
COc1c(C)c(OCc2ccccc2)c(C)c(O)c1C(=O)/C=C/c1ccccc1	microbial killing, broth dilution	ATCC27853	–	MBC	> 5000 µg/mL
COc1cc(C=Cc2cc(-c3ccc(N(C)C)cc3)nc(O)n2)ccc1O	microbial growth, disc diffusion	ATCC27853	500 µg/mL	inhibition zone	7.67 mm
CC1(C)SC2C(NC(=O)C(NC(=O)C3=C(O)C(Cc4ccccc4)NC3=O)c3ccccc3)C(=O)N2C1C(=O)O (centres unmarked)	microbial growth, well diffusion	PAO1	200 µM	inhibition zone	10.7 mm
C=CCCCCCCCCCCCC(O)CC(O)CO (centres unmarked)	microbial growth, broth dilution	ATCC27853	–	IC50	> 200 µg/mL
